Results: article PMC4869561 (Inflammatory Bowel Diseases, 2016)
Converted amounts (≈) assume the structure as drawn. “Also recorded” adds a separate entry of the source. Like-named read-outs stand apart in the source and are kept apart here.

How the values were obtained:
[1] = tested on: anti-CD3/anti-CD28-stimulated PBMCs; experiment: CD3/CD28 stimulation of PBMCs, IL-2 and IFN-γ release; assay type: cell-based, human; conditions: for efficacy of inhibition of IFN-γ release / efficacy of inhibition of IL-2 release: anti-CD3/anti-CD28-stimulated PBMCs
HT29 cells = experiment: IL-1β-stimulated IL-8 production by HT29 cells; assay type: cell-based, human; conditions: for maximum inhibition of IL-8 secretion, compound alone: IL-1β-stimulated HT29, 0.1-1000 ng/mL, maximum at 1000 ng/mL; for inhibitory effect on IL-8 secretion at 100 ng/mL: IL-1β-stimulated HT29, compound alone
[2] = tested on: LPS-stimulated primary human macrophages; experiment: LPS activation of monocyte-derived macrophages, IL-8 and TNF-α release; assay type: cell-based; conditions: for inhibition of IL-8 release / inhibition of TNF-α release: LPS-stimulated macrophages, up to maximum tested 250 ng/mL; for inhibition: Homo sapiens, Macrophage
Outline: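 CD14+ cells taken from human PBMCs by magnetic positive selection. Differentiated 12–14 days in RPMI with 10% FBS and GM-CSF 100 ng/mL. Plated at 2 × 10^5 cells/mL and equilibrated for 2 h. Pretreated 2 h with test compound or DMSO 0.5% v/v, then stimulated with LPS 10 ng/mL for 24 h. Supernatant IL-8 and TNF-α measured by ELISA.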

LPS-stimulated PBMCs = experiment: LPS stimulation of PBMCs, IL-8 release; assay type: cell-based, human; conditions: for inhibition: Homo sapiens, PBMC, read-out: maximum inhibition of IL-8 release
Outline: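 Healthy-donor PBMCs (Lymphoprep) at 1 × 10^6 cells/mL in RPMI 1640 with 10% heat-inactivated FBS and 25 mM HEPES. Preincubated 2 h at 37°C, 5% CO2 with test compound 0.1–1000 ng/mL or DMSO 0.5% v/v. LPS 1 ng/mL then added for 24 h. Supernatant IL-8 measured by ELISA. At least 3 independent experiments.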

[3] = tested on: myofibroblasts isolated from inflamed UC mucosa; experiment: TNF-α-stimulated IL-6 and IL-8 release by UC myofibroblasts; assay type: cell-based, human; conditions: for maximum inhibition (efficacy) of IL-6 release / maximum inhibition (efficacy) of IL-8 release: UC myofibroblasts, TNF-α-stimulated, 0.01-10 μg/mL; for IC50: 24 h
Outline: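 Myofibroblasts grown from explants of inflamed resected UC mucosa in DMEM with 20% FBS and antibiotics, passaged with trypsin-EDTA and used at passage ≥4. Seeded at 5 × 10^4/well and cultured overnight. Stimulated with TNF-α 20 ng/mL plus DMSO 0.5% v/v or test compound (0.000001–1 or 0.01–10 μg/mL). After 24 h, IL-6 and IL-8 measured by ELISA as percent inhibition versus TNF-α + DMSO; at least 3 independent experiments.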

[4] = tested on: patients with active Crohn's disease; conditions: cited from earlier work
[5] = tested on: inflamed colonic biopsies from patients with UC; experiment: Organ culture of inflamed colonic UC biopsies, cytokine release; assay type: cell-based, human; conditions: 24 h; for inhibition at 1 µg/mL: Homo sapiens
Outline: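 Inflamed colonic UC biopsies cultured one per well in serum-free HL-1 medium with penicillin/streptomycin at 37°C, 5% CO2. Treated with DMSO 0.5% v/v, test compounds at 1 μg/mL, the three selective inhibitors combined, or one compound at 0.001–1 μg/mL. After 24 h, supernatant IL-1β, IL-6 and IL-8 measured by ELISA. Results given as mean percent inhibition versus DMSO; at least 3 independent experiments.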

[6] = Propidium iodide flow cytometry cell viability assay; assay type: cell-based; conditions: concentrations tested in the cellular assays, data not shown
[7] = tested on: mouse acetic acid-induced colitis; conditions: mouse acetic acid-induced colitis model; cited from earlier work
[8] = tested on: rheumatoid arthritis patients; conditions: phase III trial; cited from earlier work
patients with UC = conditions: oral, clinical trial; cited from earlier work
[9] = read-out: inhibition of IL-1β release
[10] = read-out: inhibition of IL-6 release
[11] = read-out: inhibition of IL-8 release
[12] = read-out: inhibition of TNF-α release
[13] = Homo sapiens, read-out: IL-6 (IC50 Value)
[14] = Homo sapiens, read-out: IL-8 (IC50 Value)

Row | Structure (SMILES) | efficacy of inhibition of IFN-γ release [1] | efficacy of inhibition of IL-2 release [1] | maximum inhibition of IL-8 secretion, compound alone (HT29 cells) | inhibitory effect on IL-8 secretion at 100 ng/mL (HT29 cells) | inhibition of IL-8 release [2] | inhibition of TNF-α release [2] | maximum inhibition (efficacy) of IL-6 release [3] | maximum inhibition (efficacy) of IL-8 release [3] | inhibition at 1 µg/mL [5, 9] [%] | inhibition at 1 µg/mL [5, 10] [%] | inhibition at 1 µg/mL [5, 11] [%] | inhibition [2, 11] [%] | inhibition [2, 12] [%] | inhibition (LPS-stimulated PBMCs) [%] | IC50 [3, 13] [µg/mL] | IC50 [3, 14] [µg/mL] | also measured
1 | COc1ccc(-c2cc3nccn3c(Nc3ncccc3C(N)=O)n2)cc1OC [BAY-61-3606] | maximal efficacy | weaker inhibition | 17% | Neither dasatinib nor BAY-61-3606 had any significant inhibitory effect | less than 50% | less than 50% | over 90% | over 90% |  |  |  |  |  |  |  |  | efficacy of inhibition of IFN-γ release ([1]; listed as BAY61-3606): weaker inhibition; potency weaker than TOP1210, IFN-γ release ([1]; ratio of IC50 values): 120 fold; potency weaker than TOP1210, IL-8 release (LPS-stimulated PBMCs; LPS-stimulated PBMCs, ratio of IC50 values): ~300 fold; maximum inhibition of IL-8 release (LPS-stimulated PBMCs; LPS-stimulated PBMCs, up to maximum tested 1 μg/mL): 83%
2 | Cc1ccc(-n2nc(C(C)(C)C)cc2NC(=O)Nc2ccc(OCCN3CCOCC3)c3ccccc23)cc1 [BIRB-796] | inactive; also recorded: little-to-no effect | little-to-no effect |  |  |  |  | 70% | 70% | 50 to 65 | 50 to 65 | 50 to 65 | < 50 | < 50 | < 50 | > 1 | > 1 | serum C-reactive protein ([4]; after 1 week): dose-dependent decrease; clinical efficacy endpoints compared to placebo ([4]; any time point): no clinical efficacy endpoints were reached
3 | Cc1nc(Nc2ncc(C(=O)Nc3c(C)cccc3Cl)s2)cc(N2CCN(CCO)CC2)n1 [Dasatinib] |  |  |  | Neither dasatinib nor BAY-61-3606 had any significant inhibitory effect |  |  |  |  |  |  |  | < 50 | 87 | < 50 | > 1 | > 1 | inhibition of IL-1β release ([5]; inflamed UC biopsies, 1 μg/mL): did not have any significant effect; inhibition of IL-6 release ([5]; inflamed UC biopsies, 1 μg/mL): did not have any significant effect; inhibition of IL-8 release ([5]; inflamed UC biopsies, 1 μg/mL): did not have any significant effect; inhibition at 10 µg/mL ([3]; Homo sapiens, read-out: inhibition of IL-8 release): ~70%
4 | C#Cc1cc(Nc2nccc(Oc3ccc(NC(=O)Nc4cc(C(C)(C)C)nn4-c4ccc(C)cc4)c4ccccc34)n2)cc(C(=O)NCCOCCOCCOC)c1 [TOP1210, 3-((4-((4-(3-(3-(tert-butyl)-1-(p-tolyl)-1H-pyrazol-5-yl)ureido)naphthalen-1 yl)oxy)pyrimidin-2-yl)amino)-5-ethynyl-N-(2-(2-(2-methoxyethoxy)ethoxy)ethyl)benzamide] | maximal inhibition |  | maximal efficacy |  | maximal inhibition | maximal inhibition |  |  | 80 to 90 | 80 to 90 | 80 to 90 |  |  | 100 | 0.0022 (≈ 0.00276 µM) | 0.0021 (≈ 0.00264 µM) | potency weaker than dasatinib, IL-2 release ([1]; ratio vs dasatinib): approximately 15 fold; potency weaker as inhibitor of IL-2 release compared with IFN-γ release ([1]; same compound, IL-2 vs IFN-γ): 18 fold; cell viability (propidium iodide, flow cytometry) [6]: not to effect cell viability
5 | COc1cc(Nc2ncc(F)c(Nc3ccc4c(n3)N(COP(=O)(O)O)C(=O)C(C)(C)O4)n2)cc(OC)c1OC [fostamatinib] |  |  |  |  |  |  |  |  |  |  |  |  |  |  |  |  | mucosal damage [7]: decrease mucosal damage; efficacy in rheumatoid arthritis [8]: limited efficacy
6 | C[C@@H]1CCN(C(=O)CC#N)C[C@@H]1N(C)c1ncnc2[nH]ccc12 [tofacitinib] |  |  |  |  |  |  |  |  |  |  |  |  |  |  |  |  | efficacy in UC (patients with UC): effective
